The target in assay [1] is POU domain, class 5, transcription factor 1 (Homo sapiens) (UniProt Q01860). Nature of the assay: Activation of Oct3/4 (unknown origin) expressed in HEK293 cells after 72 hrs by luciferase reporter gene assay relative to control. Format: cell-based. An outline of the steps:
(§1)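 HEK293 cells stably carrying luciferase under a human Oct3/4 promoter (HEK-Oct3/4), or NCCIT cells lentivirally transduced with an Oct3/4 transcriptional response element reporter (NCCIT-Oct3/4, kept under 400 ng/mL puromycin). Cells seeded at 100,000/well for 24 h, then treated with compound. Lysed for 10 min at 37°C, luciferin/ATP mix added, read after 3 min. Signal given as percent of control cells; at least five independent experiments.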
(Reporter assays use an easily measured gene product as a stand-in for the process of interest.)

Assay [2] has the same target. The assay is described as follows: Activation of Oct3/4 in human fibroblasts assessed as increase of Rex1 gene expression after 48 hrs by RT-PCR analysis relative to control. In outline: (§2)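 qRT-PCR of pluripotency-related genes in compound-treated HEK293 cells or primary human skin fibroblasts, against an endogenous control gene. Values normalized to DMSO-treated cells as mean ± SD of quadruplicates, representative of two independent experiments.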

Assay [3] concerns Fibroblast. The assay is described as follows: Increase of Oct3/4 gene expression in human fibroblasts after 48 hrs by RT-PCR analysis relative to control. Format: functional. An outline of the steps: as §2
In assay [4] the target is POU domain, class 5, transcription factor 1 (Homo sapiens) (UniProt Q01860). Nature of the assay: Activation of Oct3/4 (unknown origin) expressed in HEK293 cells assessed as […] of Rex1 gene expression after 72 hrs by RT-PCR analysis. It is filed as cell-based. In outline:
as §2

Assay [5] shares this target. The assay is described as follows: Activation of Oct3/4 (unknown origin) expressed in human NCCIT cells at 20 uM after 2 hrs by luciferase reporter gene assay relative to control. Format: cell-based.
The target is the same in assay [6]. The assay is described as follows: Activation of Oct3/4 (unknown origin) expressed in human NCCIT cells at 5 uM after 72 hrs by luciferase reporter gene assay relative to control. Format: cell-based.
For assay [7] the target is unchanged. Nature of the assay: Activation of Oct3/4 (unknown origin) expressed in HEK293 cells at 20 uM after 72 hrs by luciferase reporter gene assay relative to control. Format: cell-based. An outline of the steps: as §1
The target is the same in assay [8]. Nature of the assay: Activation of Oct3/4 in human fibroblasts assessed as co-expression of Oct3/4 and Sox2 after 5 days by immunocytochemistry analysis. In outline: (§3)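 Primary human fibroblasts seeded at 10,000 cells/well on Geltrex. After 24 h, treated for 5 days in DMEM/F12 with 20% knockout serum replacement, 10 ng/mL bFGF and 1 mM β-mercaptoethanol. Fixed in 4% PFA, blocked with 5% goat serum/0.3% Triton. Stained overnight at 4°C for Oct3/4 (1:400), Nanog (1:1000), Sox2 (1:100) or Klf4 (1:100), then Alexa 594/488 secondary for 1 h.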

The target is the same in assay [9]. The assay is described as follows: Activation of Oct3/4 in human fibroblasts assessed as repression of N-cadherin gene expression after 48 hrs by RT-PCR analysis relative to control. An outline of the steps:
as §2

For assay [10] the target is unchanged. Nature of the assay: Activation of Oct3/4 in human fibroblasts assessed as co-expression of Nanog and Klf4 after 5 days by immunocytochemistry analysis. In outline: as §3
Assay [11] shares this target. The assay is described as follows: Activation of Oct3/4 in human fibroblasts assessed as increase of Lin28 protein expression after 72 hrs by immunoblotting relative to control. In outline:
(§4)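 Immunoblot. Compound-treated cells lysed in urea lysis buffer (6 M urea, 0.5% Triton X-100, protease/phosphatase inhibitors). 40 µg total protein run on 10% SDS-PAGE. Probed with Oct3/4, Nanog or Lin28 antibodies, with vinculin or β-actin as loading control. Primary antibody 1:1000 overnight at 4°C, secondary 1:10,000 for 1 h at RT; ECL detection.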
A general note: In western blotting, separated proteins are transferred to a membrane and probed.

Assay [12] concerns HEK293. Nature of the assay: Increase of Oct3/4 gene expression in human HEK293 cells after 72 hrs by RT-PCR analysis. Format: functional, cell-based. In outline: as §2
Assay [13] addresses POU domain, class 5, transcription factor 1 (Homo sapiens) (UniProt Q01860). The assay is described as follows: Activation of Oct3/4 (unknown origin) expressed in human HeLa cells after 72 hrs by luciferase reporter gene assay relative to control. It is filed as cell-based.
Assay [14] shares this target. Nature of the assay: Activation of Oct3/4 (unknown origin) expressed in human HEK293 cells after 48 hrs by luciferase reporter gene assay relative to control. It is filed as cell-based. An outline of the steps:
as §1

Assay [15] shares this target. Nature of the assay: Activation of Oct3/4 (unknown origin) expressed in HEK293 cells assessed as increase of Lin28 gene expression after 72 hrs by RT-PCR analysis. Format: cell-based. An outline of the steps: as §2
For assay [16] the target is unchanged. Nature of the assay: Activation of Oct3/4 in human fibroblasts assessed as increase of Nanog gene expression after 48 hrs by RT-PCR analysis relative to control. An outline of the steps: as §2
Assay [17] concerns HEK293. Nature of the assay: Increase of Oct3/4 expression in human HEK293 cells after 72 hrs by immunoblotting. Format: functional, cell-based. An outline of the steps:
as §4

Assay [18] deals with POU domain, class 5, transcription factor 1 (Homo sapiens) (UniProt Q01860). The assay is described as follows: Activation of Oct3/4 in human fibroblasts assessed as increase of Nanog protein expression after 72 hrs by immunoblotting relative to control. An outline of the steps:
as §4

Assay [19] shares this target. Nature of the assay: Activation of Oct3/4 (unknown origin) expressed in human HeLa cells assessed as accumulation of Nanog after 72 hrs by immunoblotting. It is filed as cell-based. In outline:
as §4

The target is the same in assay [20]. The assay is described as follows: Activation of Oct3/4 (unknown origin) expressed in HEK293 cells assessed as increase of Sox2 gene expression after 72 hrs by RT-PCR analysis. It is filed as cell-based. An outline of the steps:
as §2

For assay [21] the target is unchanged. Nature of the assay: Activation of Oct3/4 (unknown origin) expressed in human NCCIT cells assessed as accumulation of Nanog after 72 hrs by immunoblotting. It is filed as cell-based. In outline:
as §4

The target is the same in assay [22]. Nature of the assay: Activation of Oct3/4 in human fibroblasts assessed as increase of Lin28 gene expression after 48 hrs by RT-PCR analysis relative to control. In outline: as §2
Assay [23] concerns Fibroblast. The assay is described as follows: Induction of endogenous cellular parameters in human fibroblasts assessed as increase in ALP-FITC signal using propidium iodide staining after 5 days. It is filed as functional, cell-based.
Assay [24] addresses POU domain, class 5, transcription factor 1 (Homo sapiens) (UniProt Q01860). The assay is described as follows: Activation of Oct3/4 (unknown origin) transcriptional activity expressed in human NCCIT cells after 72 hrs by luciferase reporter gene assay relative to control. It is filed as cell-based. In outline:
as §1

Assay [25] has the same target. The assay is described as follows: Activation of Oct3/4 (unknown origin) expressed in HEK293 cells assessed as accumulation of Nanog after 72 hrs by immunoblotting. It is filed as cell-based. In outline:
as §4

Assay [26] shares this target. Nature of the assay: Activation of Oct3/4 (unknown origin) transcriptional activity expressed in human NCCIT cells at 20 uM by luciferase reporter gene assay relative to control. To be noted: TDE = time-dependent effect. It is filed as cell-based. In outline:
as §1

The target is the same in assay [27]. The assay is described as follows: Activation of Oct3/4 (unknown origin) expressed in HEK293 cells at 40 uM after 72 hrs by luciferase reporter gene assay relative to control. Format: cell-based. In outline: as §1
The target is the same in assay [28]. The assay is described as follows: Activation of Oct3/4 (unknown origin) expressed in HEK293 cells assessed as increase of Nanog gene expression after 72 hrs by RT-PCR analysis. It is filed as cell-based. In outline:
as §2

Active and inactive are the calls of the source. The calls are words filed in the database; no cut-off is given here.

Chain of POU domain, class 5, transcription factor 1 (Homo sapiens) (Q01860 whole entry, the tested form may be a part): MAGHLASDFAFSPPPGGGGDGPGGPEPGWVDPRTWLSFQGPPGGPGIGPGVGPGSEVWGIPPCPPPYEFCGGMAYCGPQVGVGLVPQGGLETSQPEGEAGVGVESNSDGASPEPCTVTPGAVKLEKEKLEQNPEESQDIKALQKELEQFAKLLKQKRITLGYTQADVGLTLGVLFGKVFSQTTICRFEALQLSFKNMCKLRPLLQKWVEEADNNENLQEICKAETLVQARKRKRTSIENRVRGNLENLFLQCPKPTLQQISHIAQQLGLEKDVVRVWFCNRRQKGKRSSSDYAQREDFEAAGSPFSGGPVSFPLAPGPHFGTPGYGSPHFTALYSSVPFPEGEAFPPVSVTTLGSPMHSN

On to `CCOC(=O)c1csc(NC(C)=O)n1`, for which, in assay [1], the result was inactive.

`C=CCNc1nc(C(=O)OCC)cs1`: the result in [1] was inactive.

In the case of `CCOC(=O)c1csc(Nc2ccc(Cl)cc2Cl)n1`, the outcome in assay [1] was Active.

For `CCOC(=O)c1csc(Nc2cccc(F)c2)n1`, the outcome in assay [1] was Active.

As for `CCOC(=O)c1csc(NCc2ccccc2)n1`, the result in [1] was inactive.

As for `CCOC(=O)c1csc(Nc2cccc(Cl)c2)n1`, the outcome in assay [1] was Active.

Regarding `O=C(O)c1csc(Nc2ccc(Cl)cc2Cl)n1`, the result in [1] was inactive.

As for `O=C(O)c1csc(Nc2cc(Cl)ccc2Cl)n1`, the result in assay [1] was inactive.

As to `CCOC(=O)c1csc(Nc2ccc(Nc3nc(C(=O)OCC)cs3)cc2)n1`, in assay [1], the outcome was inactive.

With `CCOC(=O)c1csc(N)n1`, the outcome in [1] was inactive.

In the case of `O=C(O)c1csc(Nc2ccc(Cl)cc2)n1`, the outcome in assay [1] was inactive.

As for `CCOC(=O)c1csc(Nc2ccccc2)n1`, in assay [1], the result was Active.

As for `CN(C)CCCNC(=O)c1csc(Nc2ccc(Cl)cc2)n1`, in assay [1], the result was inactive.

Turning to `CCOC(=O)c1csc(Nc2ccc(Cl)cc2)n1`, the fold change (FC) in assay [2] was 30; in assay [3], 15; in assay [7] it was 2; in [16], 2; in [22], 20; in [24] it was 4. Also, the fold change (FC) in assay [27] amounted to 3.5. Also, the outcome in assay [4], in assay [5], in assay [6], in assay [8], in assay [9] and in [10] was Active. The result in assay [11], in assay [12], in assay [1], in assay [18], in assay [20] and in assay [21] was Active. The result in [23], in assay [25] and in [28] was Active. Moreover, the Activity result in [13] is “Dose-dependent effect”; in assay [17], “Dose-dependent effect”; in [19], “Dose-dependent effect”; in assay [24], “Dose-dependent effect”; in assay [26], “tde”. Besides, the outcome in assay [14] and in [15] was inactive.

With `CCCCNc1nc(C(=O)OCC)cs1`, in assay [1], the outcome was inactive.

Turning to `CCOC(=O)c1csc(Nc2ccc(Cl)c(Cl)c2)n1`, the result in assay [1] was Active.

`O=C(O)c1csc(Nc2cccc(Cl)c2)n1`: the outcome in assay [1] was inactive.

These data come from ChEMBL document CHEMBL3593191, “Ethyl 2-((4-Chlorophenyl)amino)thiazole-4-carboxylate and Derivatives Are Potent Inducers of Oct3/4” (2015).
